Assay results collected from several papers.
Organism: Plasmodium falciparum
Effect on: parasite growth

`O=C1c2[nH]cc3c2C(=NCC3)c2c(-c3ccc(O)cc3)c[nH]c21` gave an IC50 of 4540 nM (SYBR Green; W2; blood stage).
For `O=C(/C=C/c1cn(Cc2cn(-c3ccnc4cc(Cl)ccc34)nn2)c2ccccc12)c1cccs1`, the inhibition was 32.1% (SYBR Green; 3D7; 5 µM; blood stage).
`O=C1C(O)=C([C@H]2CC[C@H](c3ccc(Cl)cc3)CC2)C(=O)c2ccccc21` gave an EC50 of 0.86 nM (SYBR Green; 72 h).
With `O=C1C(NCCc2ccc(O)cc2)=CC2=NCCc3c[nH]c1c32` the IC50 was 476 nM (SYBR Green; W2; blood stage).
For `COCC(=O)N1CCC[C@H](C(=O)NCc2nc(-c3cccnc3)cs2)C1`, the EC50 was 92 nM (SYBR Green; DD2; 72 h; blood stage).
For `Cn1cc2c3c1C(=O)C(NCCc1ccc(O)cc1)=CC3=NCC2`, the IC50 was 5010 nM (SYBR Green; W2; blood stage).
The inhibition of `O=C(/C=C/c1cn(Cc2cn(-c3ccnc4cc(Cl)ccc34)nn2)c2ccccc12)c1ccc(Br)cc1` is reported as 37.4% (SYBR Green; 3D7; 10 µM; blood stage).
`CCOCC(=O)N1CCC[C@H](C(=O)NCc2nc(-c3ccc(C#N)cc3)cs2)C1` gave an EC50 of 5.8 nM (SYBR Green; DD2; 72 h; blood stage).
`COC(CNC1=CC2=NCCc3c[nH]c(c32)C1=O)c1c[nH]c2ccccc12` (centres unmarked) gave an IC50 of 654 nM (SYBR Green; DD2; blood stage).
`Cc1cc(Nc2ccc(S(F)(F)(F)(F)F)cc2)n2nc(C(C)(F)F)nc2n1` gave an EC50 of 8.4 nM (3D7; blood stage).
`O=C1C(NCCc2c[nH]c3ccccc23)=CC2=NCCc3c[nH]c1c32` gave an IC50 of 716 nM (SYBR Green; W2; blood stage).
With `COCC(=O)N1CCC[C@H](C(=O)NCc2nc(-c3ccc(OC)cc3)cs2)C1` the EC50 was 20 nM (SYBR Green; DD2; 72 h; blood stage).
The IC50 of `COc1ccccc1C(=O)/C=C/c1cn(Cc2cn(-c3ccnc4cc(Cl)ccc34)nn2)c2ccccc12` is reported as 3500 nM (SYBR Green; drug-resistant strain, blood stage).
For `CCN(CC)CCCC(C)Nc1ccnc2cc(Cl)ccc12` (centres unmarked), the IC50 was 6.57 nM (SYBR Green; D6; 72 h; blood stage).
With `O=C(/C=C/c1cn(Cc2cn(-c3ccnc4cc(Cl)ccc34)nn2)c2ccccc12)c1ccccc1Br` the inhibition was -1.58% (SYBR Green; 3D7; 5 µM; blood stage).
`COCC(=O)N1CCC[C@@H](C(=O)NCc2nc(-c3ccccc3)cs2)C1` has an EC50 of 7000 nM (SYBR Green; DD2; 72 h; blood stage).
The inhibition of `O=C(/C=C/c1cn(Cc2cn(-c3ccnc4cc(Cl)ccc34)nn2)c2ccccc12)c1ccccc1[N+](=O)[O-]` is reported as 26.1% (SYBR Green; 3D7; 10 µM; blood stage).
With `NC1=CC2=NCCc3c[nH]c(c32)C1=O` the IC50 was 294 nM (SYBR Green; W2; blood stage).
For `O=C(/C=C/c1cn(Cc2cn(-c3ccnc4cc(Cl)ccc34)nn2)c2ccccc12)c1cccc([N+](=O)[O-])c1`, the inhibition was 4.82% (SYBR Green; 3D7; 5 µM; blood stage).
For `CCOC(=O)C1=C(C)NC2=C(C(=O)OC(c3ccc(OC)c(OC)c3)C2)C1c1ccccc1C` (mixture of isomers), the EC50 was 40 to 190 nM (SYBR Green; 3D7; blood stage).
